Assay outcomes deposited in PubChem by Broad Institute.
The entries come from a sample that favours hits as a whole.
T cruzi HTS: blocks T. cruzi growth inside host cells; 22,000 tested, 4.9% active; intracellular Trypanosoma cruzi in host cells, plate reader; activity score (inhibition), % at 5.01 µM; in the data active = activity score above about 55%; inconclusive = no clear call, values can overlap the other calls;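 also: parasites and compound incubated about four days before reading; 0% = median of neutral control wells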
YB-1 expr inh: YB-1 expression inhibition; 30,000 tested, 0.37% active; U2OS, qRT-PCR YB-1 vs CDIP delta delta Cp, 16 h; active compounds read high; zero = DMSO, each unit about twofold; AID 434959; delta delta Cp (YB-1 minus CDIP) (no concentration beside the values);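 active = delta delta Cp rounded down to an integer at or above 3, about 3 SD of DMSO wells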;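 also: higher means less YB-1 transcript or more CDIP transcript relative to DMSO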
INS-1E ATP HTS: INS-1E beta cell protection from cytokine death; protection from cytokine-induced ATP loss, % at 10 µM; INS-1E cytokine-induced death, ATP luminescence, 48 h; normalised: neutral wells 0, positive control 100; 20,000 tested, 0.1% active;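 active = mean replicate protection from cytokine-induced ATP loss at least 50% and at least 75% of replicates each reaching 50%; inconclusive = meets only one of the two criteria, mean or replicate share; inactive = fails both the mean and replicate share criteria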
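Material: INS-1E rat cells; Quantity: 8000 cells/well; Buffer or medium: phenol-red-free RPMI with 5% fetal bovine serum; Probe or stimulus: cytokine cocktail of IFN-γ, TNF-α and IL-1β; Compound dosing: single test concentration per compound, delivered by pin transfer; Incubation: 48 h co-treatment, 10 min post-lysis read; Signal: CellTiter-Glo luminescence.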
* marks the source's active call; other numbers are inactive results; ? = inconclusive; . = not tested or not shown.

SMILES	T cruzi HTS	YB-1 expr inh	INS-1E ATP HTS
C[C@H]1CN([C@@H](C)CO)C(=O)Cc2cc(NC(=O)CCC(F)(F)F)ccc2O[C@@H]1CN(C)Cc1ccc(Oc2ccccc2)cc1	59*	-0.2	-11
C[C@H]1CN([C@@H](C)CO)C(=O)Cc2cc(NC(=O)Cc3cn(C)c4ccccc34)ccc2O[C@H]1CN(C)Cc1ccc(C(=O)Nc2ccccc2N)cc1	66*	-0.55	12
C[C@H]1CN([C@@H](C)CO)C(=O)Cc2cc(NS(=O)(=O)c3ccc(Cl)cc3)ccc2O[C@H]1CN(C)Cc1ccc(Cl)c(Cl)c1	29	0.37	-25
Cc1ccc(S(=O)(=O)N(C)C[C@H]2OCCCC[C@@H](C)Oc3ccc(NS(=O)(=O)c4ccc(Cl)cc4)cc3C(=O)N([C@H](C)CO)C[C@@H]2C)cc1	64*	0.038	-10
Cc1ccccc1OCc1nnc(SCC(N)=O)n1C	.	-0.26	.
C[C@H](CO)N1C[C@H](C)[C@H](CN(C)S(=O)(=O)c2cccs2)Oc2ncc(C#Cc3ccc(F)cc3)cc2C1=O	65*	0.011	.
C[C@H](CO)N1C[C@H](C)[C@@H](CN(C)Cc2ccc(-c3ccccc3)cc2)Oc2c(NC(=O)C3CC3)cccc2C1=O	69*	0.73	-53
Cc1ccc(S(=O)(=O)N(C)C[C@H]2Oc3ccc(NC(=O)Nc4ccc(C(F)(F)F)cc4)cc3C(=O)N([C@@H](C)CO)C[C@H]2C)cc1	64*	0.86	-36
C[C@H]1CN([C@@H](C)CO)C(=O)Cc2cc(NS(=O)(=O)c3ccc(Cl)cc3)ccc2O[C@H]1CN(C)Cc1ccc(C(=O)O)cc1	21	-0.15	-1
C[C@H]1CN([C@@H](C)CO)C(=O)Cc2cc(NC(=O)Nc3ccc(C(F)(F)F)cc3)ccc2O[C@H]1CN(C)S(=O)(=O)c1ccc(F)cc1	31	-0.16	-13
C[C@H]1CN([C@@H](C)CO)C(=O)Cc2cc(NC(=O)Nc3ccc(F)cc3)ccc2O[C@H]1CN(C)Cc1ccc(-c2ccccc2)cc1	22	0.092	-44
C[C@@H]1CCCCO[C@@H](CN(C)Cc2ccc(C(F)(F)F)cc2)[C@@H](C)CN([C@H](C)CO)C(=O)c2cc(NC(=O)Nc3ccc4c(c3)OCO4)ccc2O1	70*	-0.52	-13
c1cncc(-c2nc3c4c5c(sc4ncn3n2)CCCC5)c1	.	-0.17	.
CC(=O)OCC1=C[C@@H](O)[C@@H]2C=CO[C@@H](OC3OC(CO)C(O)C(O)C3O)[C@H]12 (some centres undefined)	.	2.3	.
CCOC(=O)C1=C(CSc2ccc(Cl)cc2)NC(=O)NC1c1cc(C)ccc1C (centres undefined)	.	-0.026	.
COc1cc2c(cc1O)C1(Cc3ccc4c(c3C1=O)OCO4)N(C)CC2 (centres undefined)	.	0.47	.
C[C@@H]1CN([C@@H](C)CO)C(=O)c2cc(NC(=O)Nc3ccc(C(F)(F)F)cc3)ccc2O[C@@H]1CN(C)S(=O)(=O)c1ccc(F)cc1	68*	-0.14	-13
O=C(O)CCNC(=O)c1ccco1	.	0.4	.
Cc1ccc(S(=O)(=O)Nc2ccc3c(c2)CC(=O)N([C@H](C)CO)C[C@H](C)[C@H](CN(C)Cc2ccc(Cl)c(Cl)c2)O3)cc1	21	-0.17	-4
COC(=O)C1=C(C)N=C2SC(C#N)=C(N)N2C1c1cccs1 (centres undefined)	.	-0.11	.
C[C@H]1CN([C@@H](C)CO)C(=O)c2cccc(NC(=O)c3ccncc3)c2O[C@H]1CN(C)C(=O)Nc1cccc2ccccc12	75*	0.14	1
C[C@@H]1CN([C@H](C)CO)C(=O)c2cc(NC(=O)Cc3cn(C)c4ccccc34)ccc2O[C@H]1CN(C)Cc1ccc(-c2ccccc2)cc1	13	0.096	-10
Cc1noc(C)c1NC(=O)Nc1ccc2c(c1)C(=O)N([C@H](C)CO)C[C@H](C)[C@@H](CN(C)S(=O)(=O)c1c(C)noc1C)OCCCC[C@@H](C)O2	-4	-0.24	0
COc1ccc(NC(=O)Nc2ccc3c(c2)C(=O)N([C@H](C)CO)C[C@H](C)[C@@H](CN(C)Cc2ccc4c(c2)OCO4)OCCCC[C@@H](C)O3)cc1	-10	0.28	-12
COc1cc(C2OCC3C(c4cc(OC)c5c(c4)OCO5)OCC23)cc(OC)c1OC (centres undefined)	.	0.86	.
C[C@H]1CN([C@@H](C)CO)C(=O)Cc2cc(NS(=O)(=O)c3ccc(Cl)cc3)ccc2O[C@H]1CN(C)Cc1ccc(Oc2ccccc2)cc1	7	-0.021	-10
C[C@@H]1CN([C@H](C)CO)C(=O)Cc2cc(NS(=O)(=O)c3ccccc3)ccc2O[C@@H]1CN(C)Cc1ccc(Cl)c(Cl)c1	65*	0.32	-65
C[C@H](CO)N1C[C@H](C)[C@H](CN(C)Cc2ccc(C(=O)Nc3ccccc3N)cc2)Oc2ccc(NC(=O)Cc3cn(C)c4ccccc34)cc2CC1=O	34	-0.8	40
C[C@@H]1CN([C@H](C)CO)C(=O)Cc2cc(NC(=O)Nc3cccc4ccccc34)ccc2O[C@@H]1CN(C)CC1CCCCC1	50	0.3	0
Cc1ccc(SC(C)C(=O)Nc2ccc(C(C)(C)C)cc2)cc1 (centres undefined)	.	0.44	.
